Laboratory results from ChEMBL document CHEMBL1126206, “Potential anti-AIDS naphthalenesulfonic acid derivatives. Synthesis and inhibition of HIV-1 induced cytopathogenesis and HIV-1 and HIV-2 reverse transcriptase activities” (J Med Chem, 1992).

Tests used:
[1] = Evaluated for 50% cytotoxic concentration based on reduction of viability of mock-infected cells; format: cell-based; conditions: human, MT4 cells (mock-infected)
Procedure, shortened: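 Mock-infected MT-4 cells were cultured with a range of compound concentrations for 4 days, and viability was read by MTT.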

[2] = test system: MT4; test: Evaluated for 50% antiviral effective concentration based on inhibition of HIV-1 (HTLV-IIIB) induced cytopathogenicity in MT-4 cells; format: functional, cell-based; conditions: Homo sapiens
Procedure, shortened: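 MT-4 cells were infected with HIV-1 HTLV-IIIB at MOI 0.02 and cultured with a range of compound concentrations for 4 days. Viable cells were counted by MTT.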

[3] = biological target: Human immunodeficiency virus type 1 reverse transcriptase (Human immunodeficiency virus 1, UniProt Q72547); test: Inhibition of purified HIV-1 reverse transcriptase
Procedure, shortened: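 Recombinant dimeric RT expressed in E. coli (HIV-1 p66/p51, HIV-2 p68/p55), 0.08 μg per reaction; identical conditions for both enzymes. Buffer: 50 mM Tris-HCl pH 8.0, 150 mM KCl, 5 mM MgCl2, 0.5 mM EGTA, 5 mM DTT, 0.3 mM glutathione. Template-primer poly(rA)·oligo(dT)12-18 with 20 μM TTP plus [3H]TTP. Compound in DMSO or water. Incubated 1 h at 37 °C, stopped with EGTA. Incorporation read on DE-81 filters by scintillation.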

Nc1ccc2c(S(=O)(=O)O)cc(S(=O)(=O)O)c(N)c2c1O
CC50 [1]: 7.7 µM
EC50 [2]: > 7.7 µM

O=S(=O)(O)c1cc(NS(=O)(=O)c2ccc(-c3ccc(S(=O)(=O)Nc4cc(S(=O)(=O)O)cc5cc(S(=O)(=O)O)cc(S(=O)(=O)O)c45)cc3)cc2)c2c(S(=O)(=O)O)cc(S(=O)(=O)O)cc2c1
CC50 [1]: > 100 µM
IC50 [3]: > 849 µM
EC50 [2]: 36 µM

O=S(=O)(O)c1ccc(-c2ccc(S(=O)(=O)Nc3cc(S(=O)(=O)O)cc4cc(S(=O)(=O)O)cc(S(=O)(=O)O)c34)cc2)cc1
CC50 [1]: > 100 µM
IC50 [3]: > 1000 µM
EC50 [2]: > 100 µM

CCCCCCCCCCCCCCCC(=O)Nc1cc(S(=O)(=O)O)cc2cc(S(=O)(=O)O)cc(S(=O)(=O)O)c12
CC50 [1]: 42 µM
IC50 [3]: 55 µM
EC50 [2]: > 42 µM

CC(=O)Nc1cc(S(=O)(=O)O)cc2cc(S(=O)(=O)O)cc(S(=O)(=O)O)c12
CC50 [1]: > 100 µM
IC50 [3]: > 1000 µM
EC50 [2]: > 100 µM

CC(=O)Nc1cc(S(=O)(=O)O)cc2cc(S(=O)(=O)O)cc(OC(C)=O)c12
CC50 [1]: > 500 µM
IC50 [3]: > 1000 µM
EC50 [2]: > 500 µM

O=C(O)CCCC(=O)Nc1cc(S(=O)(=O)O)cc2cc(S(=O)(=O)O)cc(O)c12
CC50 [1]: > 500 µM
IC50 [3]: > 1000 µM
EC50 [2]: > 500 µM

COc1cc(S(=O)(=O)O)cc2cc(S(=O)(=O)[O-])cc([N+](C)(C)C)c12
CC50 [1]: > 500 µM
IC50 [3]: > 1000 µM
EC50 [2]: > 500 µM

COc1cc(S(=O)(=O)O)cc2cc(S(=O)(=O)O)cc(N(C)C)c12
CC50 [1]: > 500 µM
IC50 [3]: > 1000 µM
EC50 [2]: > 500 µM

O=C(O)CCCCCCCCC(=O)Nc1cc(S(=O)(=O)O)cc2cc(S(=O)(=O)O)cc(O)c12
CC50 [1]: > 500 µM
IC50 [3]: 135 µM
EC50 [2]: 134 µM

Nc1cc(S(=O)(=O)O)cc2cc(S(=O)(=O)O)cc(S(=O)(=O)O)c12
CC50 [1]: > 100 µM
IC50 [3]: > 1000 µM
EC50 [2]: > 100 µM

O=C(CCCCCCCCCCC(=O)Nc1cc(S(=O)(=O)O)cc2cc(S(=O)(=O)O)cc(S(=O)(=O)O)c12)Nc1cc(S(=O)(=O)O)cc2cc(S(=O)(=O)O)cc(S(=O)(=O)O)c12
CC50 [1]: > 100 µM
IC50 [3]: 136 µM
EC50 [2]: > 51 µM

Nc1c(S(=O)(=O)O)cc2cc(S(=O)(=O)O)cc(O)c2c1O
CC50 [1]: 12 µM
IC50 [3]: 162 µM
EC50 [2]: > 12 µM

CC(=O)Oc1cc(S(=O)(=O)O)cc2cc(S(=O)(=O)O)cc(OC(C)=O)c12
CC50 [1]: 461 µM
IC50 [3]: > 1000 µM
EC50 [2]: > 461 µM

CC(=O)Oc1cc(S(=O)(=O)O)cc2cc(S(=O)(=O)O)c(N=Nc3ccccc3)c(OC(C)=O)c12
CC50 [1]: > 500 µM
IC50 [3]: > 1000 µM
EC50 [2]: > 500 µM

O=C(O)c1cc(NS(=O)(=O)c2ccc(-c3ccc(S(=O)(=O)Nc4cc(C(=O)O)c(O)c(S(=O)(=O)O)c4)cc3)cc2)cc(S(=O)(=O)O)c1O
CC50 [1]: 247 µM
IC50 [3]: 427 µM
EC50 [2]: 52.5 µM

CCCCCCCCCCCCCCCC(=O)Nc1cc(S(=O)(=O)O)cc2cc(S(=O)(=O)O)cc(O)c12
CC50 [1]: 250 µM
EC50 [2]: 37 µM

CCCCCCCCCCCCCCCC(=O)Oc1cc(S(=O)(=O)O)cc2cc(S(=O)(=O)O)cc(OC(=O)CCCCCCCCCCCCCCC)c12
CC50 [1]: 15 µM
EC50 [2]: > 15 µM

O=C(Nc1cc(S(=O)(=O)O)cc2cc(S(=O)(=O)O)cc(O)c12)c1ccccc1
CC50 [1]: > 500 µM
IC50 [3]: 464 µM
EC50 [2]: 358 µM

CC(=O)Nc1cc(S(=O)(=O)O)cc2cc(S(=O)(=O)O)cc(O)c12
CC50 [1]: 402 µM
IC50 [3]: 243 µM
EC50 [2]: 53 µM

Nc1ccc2cc(S(=O)(=O)O)cc(S(=O)(=O)O)c2c1
CC50 [1]: > 500 µM
IC50 [3]: > 1000 µM
EC50 [2]: > 500 µM

O=S(=O)(O)c1cc(S(=O)(=O)O)c2cc(NS(=O)(=O)c3ccc(-c4ccc(S(=O)(=O)Nc5ccc6cc(S(=O)(=O)O)cc(S(=O)(=O)O)c6c5)cc4)cc3)ccc2c1
CC50 [1]: > 500 µM
IC50 [3]: 125 µM
EC50 [2]: 29.5 µM

O=C(CCCCCCCCC(=O)Nc1cc(S(=O)(=O)O)cc2cc(S(=O)(=O)O)cc(O)c12)Nc1cc(S(=O)(=O)O)cc2cc(S(=O)(=O)O)cc(O)c12
CC50 [1]: 288 µM
IC50 [3]: 52 µM
EC50 [2]: 9.7 µM

Nc1cc(S(=O)(=O)O)cc2cc(S(=O)(=O)O)cc(O)c12
CC50 [1]: 529 µM
IC50 [3]: > 1000 µM
EC50 [2]: > 529 µM

Nc1cc(S(=O)(=O)O)c2ccccc2c1N
CC50 [1]: 189 µM
IC50 [3]: 50 µM
EC50 [2]: > 189 µM

O=S(=O)(O)c1cc(O)c2c(O)cc(S(=O)(=O)O)cc2c1 [CHROMOTROPATE]
CC50 [1]: 1180 µM
EC50 [2]: > 1180 µM

Cc1ccc(C(=O)Nc2ccc(S(=O)(=O)O)c3cc(S(=O)(=O)O)cc(S(=O)(=O)O)c23)cc1NC(=O)c1cccc(NC(=O)Nc2cccc(C(=O)Nc3cc(C(=O)Nc4ccc(S(=O)(=O)O)c5cc(S(=O)(=O)O)cc(S(=O)(=O)O)c45)ccc3C)c2)c1 [SURAMIN]
CC50 [1]: 250 µM
EC50 [2]: 8.2 µM
